“And” between values parts separate entries of the source, which are not always exact repeats. Equal entries are not always repeated.

Experiment [1] deals with Rattus norvegicus. Description: In vivo antihypertensive activity against spontaneously hypertensive rats after oral administration of 10 uM/Kg dose between 18-24 hours. It counts as functional. An outline of the steps:
(§1)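 Male SHR, surgically prepared, recovered 2 weeks on regular food and water. Low-NaCl diet from 5 days before testing; furosemide 2.5 mg/kg on 3 consecutive days before testing. Compounds given orally as agar suspension. Mean arterial pressure monitored for 24 h; maximum % fall in pressure per 6-h interval, n = 8-10.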

Experiment [2] concerns Rattus norvegicus. As to the kind of experiment: In vivo antihypertensive activity against spontaneously hypertensive rats after oral administration of 30 umol/kg dose between 0-6 hours. It counts as functional. A digest of the protocol: as §1
Experiment [3] deals with T1, Type-1 angiotensin II receptor B (Rattus norvegicus, UniProt P29089).
T1 sequence (P29089 whole entry): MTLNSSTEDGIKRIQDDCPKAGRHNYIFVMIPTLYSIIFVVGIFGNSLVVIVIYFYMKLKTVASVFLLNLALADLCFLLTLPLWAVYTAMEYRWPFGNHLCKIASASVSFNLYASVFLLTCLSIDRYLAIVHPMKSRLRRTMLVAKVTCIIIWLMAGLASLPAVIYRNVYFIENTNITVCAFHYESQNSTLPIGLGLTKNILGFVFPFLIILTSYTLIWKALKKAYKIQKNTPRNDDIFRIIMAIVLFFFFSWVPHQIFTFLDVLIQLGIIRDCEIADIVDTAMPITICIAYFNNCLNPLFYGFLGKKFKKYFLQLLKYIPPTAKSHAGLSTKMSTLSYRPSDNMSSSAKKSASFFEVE
Description: Inhibition of [125I]- Sar,Ile8-angiotensin II binding to rat adrenal cortical membrane angiotensin II receptor.

Experiment [4] has as its system Rattus norvegicus. Description: In vivo antihypertensive activity against spontaneously hypertensive rats after oral administration of 10 uM/Kg dose between 0-6 hours. In kind it is functional. A digest of the protocol:
as §1

The species entered for another experiment is Oryctolagus cuniculus. Description: In vitro functional potency by antagonism of angiotensin II induced contraction of isolated rabbit aorta. A digest of the protocol:
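Isolated rabbit aorta contracted by angiotensin II; antagonism expressed as KB (nM, ±SEM).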

Experiment [5] has as its system Rattus norvegicus. Description: In vivo antihypertensive activity against spontaneously hypertensive rats after oral administration of 30 uM/Kg dose between 6-12 hours. In kind it is functional. A digest of the protocol:
as §1

Experiment [6] relates to Rattus norvegicus. Description: Compound was tested in vivo for antagonistic activity for the 50% inhibition of AII pressor response in male rats after intravenous administration. In kind it is functional. An outline of the steps:
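Normotensive male rats received three doses of test agent iv, then AII challenge (100 ng/kg iv) 2 min later. ED50 (dose halving the AII pressor response) from simplex curve fit of log dose versus maximum percent inhibition; n = 4.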

The test system of experiment [7] is Rattus norvegicus. Description: In vivo antihypertensive activity against spontaneously hypertensive rats after oral administration of 10 uM/Kg dose between 6-12 hours. In kind it is functional. A digest of the protocol: as §1
The test system of experiment [8] is Rattus norvegicus. Description: In vivo antihypertensive activity against spontaneously hypertensive rats after oral administration of 30 uM/Kg dose between 18-24 hours. It counts as functional. An outline of the steps:
as §1

Experiment [9] concerns Rattus norvegicus. Description: In vivo antihypertensive activity against spontaneously hypertensive rats after oral administration of 10 uM/Kg dose between 12-18 hours. It counts as functional. A digest of the protocol:
as §1

For experiment [10], the system named is Rattus norvegicus. As to the kind of experiment: In vivo antihypertensive activity against spontaneously hypertensive rats after oral administration of 30 uM/Kg dose between 12-18 hours. It counts as functional. A digest of the protocol: as §1
Experiment [11] deals with Rattus norvegicus. As to the kind of experiment: In vivo antihypertensive activity against spontaneously hypertensive rats after oral administration of 30 uM/Kg dose between 0-6 hours. It counts as functional. An outline of the steps:
as §1

Experiment [12] relates to Rattus norvegicus. As to the kind of experiment: In vivo antihypertensive activity against spontaneously hypertensive rats after oral administration of 30 umol/kg dose between 6-12 hours. It counts as functional. An outline of the steps:
as §1

The test system of experiment [13] is Rattus norvegicus. As to the kind of experiment: In vivo antihypertensive activity against spontaneously hypertensive rats after oral administration of 10 umol/kg dose between 6-12 hours. It counts as functional. An outline of the steps: as §1
For experiment [14], the system named is Rattus norvegicus. As to the kind of experiment: In vivo antihypertensive activity against spontaneously hypertensive rats after oral administration of 10 umol/kg dose between 0-6 hours. It counts as functional. A digest of the protocol: as §1
For experiment [15], the system named is Rattus norvegicus. As to the kind of experiment: In vivo antihypertensive activity against spontaneously hypertensive rats after oral administration of 30 umol/kg dose between 18-24 hours. It counts as functional. An outline of the steps: as §1
Experiment [16] concerns Rattus norvegicus. Description: In vivo antihypertensive activity against spontaneously hypertensive rats after oral administration of 30 umol/kg dose between 12-18 hours. In kind it is functional. A digest of the protocol: as §1

With `CCCCC1=NC(Cl)=C(C(=O)OCC)C(C)N1Cc1ccc(-c2ccccc2-c2nnn[n-]2)cc1.[K+]` (stereo unspecified), the “Decrease in blood pressure” value worked out at 17% in the experiment on Rattus norvegicus [1]; 23% in the experiment on Rattus norvegicus [2]; 14% in the experiment with Rattus norvegicus [4]; 20% with Rattus norvegicus [5]; 14% with Rattus norvegicus [7]; 20% in the experiment on Rattus norvegicus [8]. The “Decrease in blood pressure” value is given as 15% in the experiment with Rattus norvegicus [9] and 19% in the experiment with Rattus norvegicus [10]. In experiment [3], the inhibition constant Ki is 8.3 nM. In the experiment filed under Oryctolagus cuniculus (Oryctolagus cuniculus, Aorta), the Kb was determined as 5.3 nM. The same compound had an ED50 in the experiment with Rattus norvegicus [6] of 1.65 µmol/kg.

As for `CCCCC1=NC(C)=C(C(=O)OCC)C(C)N1Cc1ccc(-c2ccccc2C(=O)O)cc1` (stereo unspecified), in experiment [3], the affinity, expressed as Ki, was 990 nM. In the experiment listed under Oryctolagus cuniculus (Oryctolagus cuniculus, Aorta), this compound displayed a Kb of 660 nM.

As to `CCCCc1nc(-c2ccccc2)c(C(=O)OCC)c(=O)n1Cc1ccc(-c2ccccc2C(=O)O)cc1`, affinity in [3] was put at a Ki of 1600 nM. In addition, the antagonist equilibrium constant (Kb) in the experiment listed under Oryctolagus cuniculus (Oryctolagus cuniculus, Aorta) stood at 140 nM.

As to `CCCCC1=NC(c2ccccc2)=C(C(=O)OCC)C(C)N1Cc1ccc(-c2ccccc2C(=O)O)cc1` (stereo unspecified), in experiment [3], the Ki turned out to be 850 nM. The Kb in the experiment listed under Oryctolagus cuniculus (Oryctolagus cuniculus, Aorta) turned out to be 630 nM.

As to `CCCCC1=NC(C)(C)C(C(=O)OCC)=C(Cl)N1Cc1ccc(-c2ccccc2C(=O)O)cc1`, in experiment [3], the inhibition constant (Ki) was 58 nM. For the same compound, the Kb in the experiment listed under Oryctolagus cuniculus (Oryctolagus cuniculus, Aorta) was determined as 23 nM.

As to `CCCCc1nc(C)c(C(=O)OCC)c(=O)n1Cc1ccc(-c2ccccc2C(=O)O)cc1`, the inhibition constant (Ki) in [3] was determined as 150 nM. Besides, the Kb in the experiment filed under Oryctolagus cuniculus (Oryctolagus cuniculus, Aorta) is 95 nM.

As to `CCCCC1=NC(C)(C)C(C(=O)OCC)=C(Cl)N1Cc1ccc(-c2ccccc2-c2nn[nH]n2)cc1`, the Ki in experiment [3] amounted to 1.1 nM. Moreover, the “Decrease in blood pressure” value in the experiment with Rattus norvegicus [11] is listed as 5%; with Rattus norvegicus [5], 3%; in the experiment on Rattus norvegicus [8], 2%; in the experiment with Rattus norvegicus [10] it was 4%. This compound also displayed a Kb in the experiment listed under Oryctolagus cuniculus (Oryctolagus cuniculus, Aorta) of 24 nM. The same compound registered a median effective dose (ED50) in the experiment on Rattus norvegicus [6] of 2.4 µmol/kg.

For the compound `CCCCc1ncc(C(=O)OCC)c(=O)n1Cc1ccc(-c2ccccc2C(=O)O)cc1`, affinity in [3] was put at a Ki of 82 nM. Further, the Kb in the experiment listed under Oryctolagus cuniculus (Oryctolagus cuniculus, Aorta) amounted to 610 nM.

On to `CCCCC1=NC(Cl)=C(C(=O)OCC)C(C)N1Cc1ccc(-c2ccccc2C(=O)O)cc1` (stereo unspecified), for which affinity in experiment [3] was put at a Ki of 41 nM. The Kb in the experiment filed under Oryctolagus cuniculus (Oryctolagus cuniculus, Aorta) was found to be 70 nM.

The compound `CCCCC1=NC(Cl)=C(C(=O)OCC)C(c2ccccc2)N1Cc1ccc(-c2ccccc2C(=O)O)cc1` (stereo unspecified) showed a Kb in the experiment listed under Oryctolagus cuniculus (Oryctolagus cuniculus, Aorta) of 1000 nM.

Compound `CCCCC1=NC(Cl)=C(C(=O)O)C(C)N1Cc1ccc(-c2ccccc2-c2nn[nH]n2)cc1` (stereo unspecified) displayed a Ki in experiment [3] of 1 nM. Also, the “Decrease in blood pressure” value was 8% in the experiment on Rattus norvegicus [11], 0% in the experiment on Rattus norvegicus [5], 1% with Rattus norvegicus [8] and 2% with Rattus norvegicus [10]. In the experiment listed under Oryctolagus cuniculus (Oryctolagus cuniculus, Aorta), this compound showed a Kb of 0.45 nM. Further, the 50% effective dose (ED50) in the experiment with Rattus norvegicus [6] turned out to be 0.076 µmol/kg.

`CCCCC1=NC(c2ccc(Cl)cc2)=C(C(=O)OCC)C(C)N1Cc1ccc(-c2ccccc2C(=O)O)cc1` (stereo unspecified) gave a Ki in experiment [3] of 190 nM. The compound also gave a Kb in the experiment listed under Oryctolagus cuniculus (Oryctolagus cuniculus, Aorta) of 520 nM.

For `CCCCc1nc(Cl)c(CO)n1Cc1ccc(-c2ccccc2-c2nnn[n-]2)cc1.[K+]` [LOSARTAN POTASSIUM], the “Decrease in blood pressure” value with Rattus norvegicus [2] is 31%; in the experiment with Rattus norvegicus [12], 35%; in the experiment with Rattus norvegicus [13], 20%; in the experiment on Rattus norvegicus [14] it was 13%; with Rattus norvegicus [15] it was 38% and 24%; in the experiment on Rattus norvegicus [16], 37% and 22%. The antagonist dissociation constant (Kb) in the experiment filed under Oryctolagus cuniculus turned out to be 2.6 nM. Further, the 50% effect level in the experiment on Rattus norvegicus [6] (ED50) was put at a dose of 1.8 µmol/kg.

In turn, `CCCCc1nc(Cl)c(CO)n1Cc1ccc(-c2ccccc2-c2nnn[nH]2)cc1` [LOSARTAN] gave a Kb in the experiment filed under Oryctolagus cuniculus of 86 nM.

The values are drawn from ChEMBL document CHEMBL1125557, “Dihydropyrimidine angiotensin II receptor antagonists” (J Med Chem, 1992).
